Laboratory results taken from article PMC4764081 (Science (New York, N.Y.), 2015).

How the values were obtained:
[1] = test system: centrosomes; assay: centrosome amplification in cells; format: cell-based; details: fig. S1
[2] = test system: RPE1 human retinal pigment epithelial cells; assay: RPE1 passaging assay and flow cytometry; format: cell-based
How it was run: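 RPE1 cells passaged with inhibitor added on day 0 and washed out on day 8; proliferation followed over serial passages. Data are means ± SD, N = 2.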

[3] = test system: p53; assay: Western blot of p53 in RPE1 cells; format: cell-based, human; details: RPE1, without genotoxic stress
[4] = biological target: T1, Polo-like kinase 4 (Plk4) (Homo sapiens, UniProt O00444); assay: Plk4 inhibition in vitro; format: biochemical; details: read-out: inhibition constant (Ki)
T1 sequence (O00444 1-970): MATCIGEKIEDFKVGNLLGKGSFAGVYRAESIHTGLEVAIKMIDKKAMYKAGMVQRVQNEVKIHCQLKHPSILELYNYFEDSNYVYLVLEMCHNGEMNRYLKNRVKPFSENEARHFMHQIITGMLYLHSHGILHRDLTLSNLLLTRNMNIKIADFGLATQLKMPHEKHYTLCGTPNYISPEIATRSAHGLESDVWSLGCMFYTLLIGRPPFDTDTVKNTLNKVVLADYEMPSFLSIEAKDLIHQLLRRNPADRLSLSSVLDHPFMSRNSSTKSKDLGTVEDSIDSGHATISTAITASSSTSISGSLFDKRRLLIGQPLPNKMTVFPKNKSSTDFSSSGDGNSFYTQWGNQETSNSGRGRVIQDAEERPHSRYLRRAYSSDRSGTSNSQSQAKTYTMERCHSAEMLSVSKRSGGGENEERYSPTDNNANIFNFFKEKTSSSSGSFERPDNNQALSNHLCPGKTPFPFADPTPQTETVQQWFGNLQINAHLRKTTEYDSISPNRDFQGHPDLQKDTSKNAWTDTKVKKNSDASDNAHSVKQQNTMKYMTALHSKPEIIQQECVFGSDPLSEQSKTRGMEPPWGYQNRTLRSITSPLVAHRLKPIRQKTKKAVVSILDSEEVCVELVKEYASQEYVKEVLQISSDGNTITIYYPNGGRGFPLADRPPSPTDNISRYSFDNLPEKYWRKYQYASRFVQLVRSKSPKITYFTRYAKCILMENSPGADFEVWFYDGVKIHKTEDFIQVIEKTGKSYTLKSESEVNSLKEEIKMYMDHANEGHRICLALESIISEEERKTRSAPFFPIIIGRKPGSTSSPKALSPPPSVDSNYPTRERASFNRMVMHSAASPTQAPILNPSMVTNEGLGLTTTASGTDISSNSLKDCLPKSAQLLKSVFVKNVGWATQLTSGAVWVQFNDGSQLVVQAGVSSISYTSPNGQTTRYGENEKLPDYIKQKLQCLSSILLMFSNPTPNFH

[5] = test system: centrosomes; assay: centrosome depletion; format: cell-based; details: cellular activity
[6] = test system: HeLa human cervical carcinoma cells; assay: centriole/centrosome depletion and washout in HeLa cells; format: cell-based
How it was run: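 HeLa cells under continuous treatment scored for foci carrying centriolar and pericentriolar markers at each round of division. Cells were imaged 7 days after inhibitor addition and again 10 days after washout.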

[7] = test system: RPE1 cells expressing G95L Plk4; assay: RPE1 Plk4 G95L knock-in cells, centrosome number and passaging; format: cell-based, human; details: RPE1, both endogenous PLK4 alleles G95L
[8] = test system: NIH/3T3 cells; assay: mitotic duration by imaging, NIH/3T3; format: cell-based, mouse; details: centrosome-less NIH/3T3 cells
[9] = test system: g-H2A.X foci; assay: g-H2A.X foci in RPE1 nuclei; format: cell-based, human; details: RPE1 treated cells
How it was run: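 γ-H2A.X foci, marking double-strand DNA breaks, counted in nuclei of treated RPE1 cells. Values are means ± SD, N = 3.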

[10] = test system: NIH/3T3 cells induced to overexpress Plk4-GFP; assay: centriole amplification in cells overexpressing wild-type or G95L Plk4-GFP; format: cell-based, mouse
[11] = test system: multiciliated Xenopus epithelial cells; assay: centriole number in multiciliated Xenopus epithelial cells; format: cell-based
[12] = test system: HeLa cells; assay: mitotic duration by imaging, HeLa; format: cell-based, human; details: centrosome-less HeLa cells
[13] = test system: RPE1 cells coexpressing centrin-GFP and H2B-RFP; assay: RPE1 lineage analysis by live-cell imaging; format: cell-based, human; details: acute treatment
How it was run: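 RPE1 cells coexpressing centrin-GFP and H2B-RFP filmed after inhibitor addition. Both GFP and RFP channels were imaged at first to count centrosomes and follow mother-cell mitosis. Daughter fate was then tracked with RFP only. Arrest was scored as failure to enter mitosis within 48 hours of cell birth, and the percentage arresting per generation was reported; N = 2.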

COc1ccc2c(c1)[C@]1(C[C@H]1c1ccc3c(/C=C/c4ccc(CN5C[C@@H](C)O[C@@H](C)C5)cc4)n[nH]c3c1)C(=O)N2 [CFI-400945]
effect on centrosome number [1]: induces centrosome amplification

CCOc1cc(C(C)(C)C)ccc1C1=N[C@@](C)(c2ccc(Cl)cc2)[C@@](C)(c2ccc(Cl)cc2)N1C(=O)N1CCN(CCCS(C)(=O)=O)CC1 [R7112, reference compound]
proliferation after washout ([2]; RPE1, addition day 0, washout day 8): resumption of proliferation | effect on p53 levels [3]: raised p53 levels

COc1c(Nc2cc(C)[nH]n2)nc(Sc2ccc(S(=O)(=O)Cc3cccc([N+](=O)[O-])c3F)cc2F)nc1N1CCCCC1 [centrinone-B]
Ki [4]: 0.6 nM | centrosome depletion at (concentration) [5]: 500 nM

COc1c(Nc2cc(C)[nH]n2)nc(Sc2ccc(S(=O)(=O)Cc3cccc([N+](=O)[O-])c3F)cc2F)nc1N1CCOCC1 [centrinone]
reversibility of centriole loss ([6]; 10 days after washout): fully reversible | effect on centriolar and pericentriolar material foci ([6]; at each round of cell division): progressive reduction | centrosome loss or proliferation arrest [7]: did not lead to centrosome loss or proliferation arrest | centrosome depletion at (concentration) [5]: 100 nM | effect on cell cycle ([2]; RPE1, 12-day passaging assay and flow cytometry): cell cycle arrest in G1 | increase of mitotic duration [8]: ~20 min | g-H2A.X foci abundance [9]: not more abundant | effect on centriole amplification [10]: blocked centriole amplification | effect on centriole number [11]: reduced centriole number | increase of mitotic duration [12]: ~1 h | fraction of progeny arrested ([13]; one-centrosome progeny of pioneer one-centrosome mothers): 25.5% | fraction of progeny arrested ([13]; progeny of pioneer zero-centrosome mothers): 70% | fraction of progeny arrested ([13]; zero-centrosome progeny of pioneer one-centrosome mothers): 33.0%
